Where two headings read alike, the source gives them in different places. Blank lines part the entries; values can stand above or below the molecule they belong to.
How the values were obtained:
[1] = molecular target: T1, MBP (Escherichia coli, UniProt P0AEX9); assay: DSF thermal stability of MBP with ligands; format: binding, E. coli; conditions: 1 µM MBP, 1mM ligand
[2] = molecular target: T1, MBP; assay: CARS with MBP, SO fluorescence, 96-well; format: binding, E. coli; conditions: for Change in SO fluorescence in the presence of MBP: negative controls, 0–1 mM
[3] = system: E. coli MBP; conditions: MBP ligand; cited from earlier work
[4] = Solubility in cell media; format: physicochemical; conditions: addition to cell media
[5] = system: HEK-cell line stably expressing I477N-mutant myocilin; assay: Mutant myocilin cellular secretion assay; format: cell-based; conditions: 20, 100, 200 µM compound, 24 h, immunoblotting of media
[6] = molecular target: T2, myoc-OLF (Homo sapiens, UniProt Q99972); assay: myoc-OLF amyloid fibrillization assay; format: biochemical; conditions: for myoc-OLF fibrillization (ThT fluorescence): ~3 d, 96-well format; for Fibrils/deposits by AFM: after fibrillization assay
T2 sequence (Q99972 244-503 limits assumed): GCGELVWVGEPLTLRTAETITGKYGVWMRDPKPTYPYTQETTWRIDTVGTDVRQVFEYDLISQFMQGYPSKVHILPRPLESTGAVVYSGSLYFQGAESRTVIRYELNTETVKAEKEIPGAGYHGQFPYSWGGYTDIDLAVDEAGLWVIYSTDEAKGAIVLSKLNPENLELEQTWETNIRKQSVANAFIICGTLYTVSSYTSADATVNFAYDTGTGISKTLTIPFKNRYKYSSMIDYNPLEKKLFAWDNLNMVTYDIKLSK

[7] = system: HEK-cell line stably expressing I477N-mutant myocilin; assay: Cellular toxicity profile; format: cell-based; conditions: up to 200 µM
[8] = molecular target: T2, myoc-OLF; assay: Differential scanning fluorimetry; format: binding; conditions: DSF; hits at concentrations used for screening
[9] = molecular target: T2, myoc-OLF; assay: SPR binding to immobilized myoc-OLF; conditions: for Binding mode by SPR: sensorgram inspection
[10] = Solubility behavior under SPR conditions; format: physicochemical
[11] = molecular target: T2, myoc-OLF; assay: CARS with myoc-OLF, TMAO dose-dependent SO fluorescence, 96-well; format: binding; conditions: 1 µM myoc-OLF, 0.6 M GdnHCl
Summary of the method: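 myoc-OLF was expressed as a Factor Xa-cleavable MBP fusion and purified. TMAO was titrated at 0−1 M, and protein was added last, just before fluorescence readings. The signal window was the SO fluorescence difference with versus without 1 M TMAO.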

[12] = standard SPR conditions, 5% DMSO
[13] = standard SPR conditions, compounds dissolved in 5% DMSO

SMILES: OC[C@H]1O[C@H](O[C@H]2[C@H](O)[C@@H](O)C(O)O[C@@H]2CO)[C@H](O)[C@@H](O)[C@@H]1O (mixture of isomers) [Maltose, maltose]
Change in melting temperature (ITm) [1]: 10 K | Decrease in SO fluorescence intensity ([2]; at low micromolar concentrations, 2 µM MBP, 0.6 M GdnHCl): 50% | Kd [3]: 1 µM

Solubility in cell media [4]: adequate solubility
SMILES: O=c1cc(-c2ccccc2)oc2c(O)c(O)ccc12 [A1, 7,8-dihydroxyflavone]
Secretion of I477N-mutant myocilin [5]: increased I477N-mutant myocilin secretion in a dose-dependent manner | myoc-OLF fibrillization (ThT fluorescence) [6]: dose-dependent decrease in myoc-OLF fibrilization | Cellular toxicity profile [7]: adequate

ΔTm [8]: −0.3 ± 0.2 °C | Fibrils/deposits by AFM [6]: no fibrils apparent
SMILES: O=c1cc(-c2ccc(O)cc2)oc2cc(O)cc(O)c12 [Apigenin, 4’,5,7-trihydroxyflavone]
Solubility in cell media [4]: precipitated upon addition to the cell media | myoc-OLF fibrillization (ThT fluorescence) [6]: decreased myoc-OLF fibrillization in a dose-dependent manner

SMILES: O=C(O)C1=CC(=C(c2ccc(O)c(C(=O)O)c2)c2ccc(O)c(C(=O)O)c2)C=CC1=O [Aurintricarboxilic acid, Aurintricarboxylic acid]
ΔTm [8]: 0.3 ± 0.2 °C | Fibrils/deposits by AFM [6]: high levels of deposits similar to vehicle control | myoc-OLF fibrillization (ThT fluorescence) [6]: increase in ThT fluorescence | Kd [9]: 17.1 ± 9.6 µM

SMILES: O=C1Nc2ccccc2C1=Cc1cc(Br)c(O)c(Br)c1 [G5]
Solubility in cell media [4]: adequate solubility | Secretion of I477N-mutant myocilin [5]: increased I477N-mutant myocilin secretion in a dose-dependent manner | myoc-OLF fibrillization (ThT fluorescence) [6]: potent fibril inhibition | Cellular toxicity profile [7]: adequate

ΔTm [8]: 0.2 ± 0.0 °C | Solubility behavior [10, 12]: poor solubility behavior | Fibrils/deposits by AFM [6]: no fibrils apparent | Kd ([9]; read-out: Kd from SPR, standard SPR conditions, compounds dissolved in 5% DMSO): 33.5 ± 20.9 µM
SMILES: O=C1Nc2ccc(I)cc2C1=Cc1cc(Br)c(O)c(Br)c1 [GW5074, 3-(3,5-dibromo-4-hydroxybenzylidine-5-iodo-1,3-dihydro-indol-2-one)]
Solubility in cell media [4]: precipitated upon addition to the cell media | myoc-OLF fibrillization (ThT fluorescence) [6]: decreased myoc-OLF fibrillization in a dose-dependent manner

Binding mode by SPR [9]: bind non-specifically | Kd from SPR [9, 13]: linear dose-response
SMILES: O=C(/C=C/c1ccc(O)cc1)c1ccc(O)cc1O [Isoliquiritigenin]

ΔTm [8]: −0.4 ± 0.4 °C | Solubility behavior [10, 12]: poor solubility behavior | Binding mode by SPR [9]: non-stoichiometric binders | Kd from SPR ([9]; with surfactant P-20 in buffer solution): weak sigmoidal response ^c, ^d
SMILES: O=c1c(O)c(-c2ccc(O)cc2O)oc2cc(O)cc(O)c12 [Morin]

SMILES: O=c1c(O)c(-c2cc(O)c(O)c(O)c2)oc2cc(O)cc(O)c12 [Myricetin]
ΔTm [8]: 1.7 ± 0.0 °C | Binding mode by SPR [9]: bind non-specifically | Kd from SPR [9, 13]: linear dose-response

ΔTm [8]: 0.0 ± 0.2 °C | Solubility behavior [10, 12]: poor solubility behavior | Kd from SPR [9, 13]: no detectable binding ^d
SMILES: O=C(Nc1ccc([N+](=O)[O-])cc1Cl)c1cc(Cl)ccc1O [Niclosamide]
Binding mode by SPR [9]: failed to elicit an interpretable response

SMILES: O=S(=O)(F)Cc1ccccc1 [PMSF]
Change in SO fluorescence in the presence of MBP [2]: Neither

SMILES: O=C(CCc1ccc(O)cc1)c1c(O)cc(O)cc1O [Phloretin]
ΔTm [8]: 1.2 ± 0.0 °C | Binding mode by SPR [9]: bind non-specifically | Kd from SPR [9, 13]: linear dose-response

ΔTm [8]: −0.4 ± 0.1 °C | Binding mode by SPR [9]: non-stoichiometric binders | Kd from SPR [9, 13]: sigmoidal dose-response
SMILES: Oc1cc(O)cc(/C=C/c2ccc(O)c(O)c2)c1 [Piceatannol]

SMILES: CC(=O)c1c(O)c(C)c(O)c(Cc2c(O)c3c(c(C(=O)/C=C/c4ccccc4)c2O)OC(C)(C)C=C3)c1O [Rottlerin]
Kd [9]: 30.1 ± 0.6 µM | Binding mode by SPR [9]: promiscuous binder

SMILES: C[N+](C)(C)[O-] [TMAO, trimethylamine-N-oxide]
Concentration by which the decrease in SO fluorescence levels off [11]: ≤ 1 M

ΔTm [8]: −0.8 ± 0.0 °C | Solubility behavior [10]: poor solubility behavior | Kd ([9]; read-out: Kd from SPR, with surfactant P-20 in buffer solution): 38.6 ± 12.7 µM | Binding stoichiometry from SPR ([9]; surfactant P-20 present in SPR buffer): stoichiometric binding
SMILES: CC(C)(C)c1cc(/C=C(\C#N)C(N)=S)cc(C(C)(C)C)c1O [Tyrphostin AG 879]

SMILES: NC(=O)CI [iodoacetamide]
Change in SO fluorescence in the presence of MBP [2]: Neither

SMILES: OC[C@@H](O)[C@@H](O[C@H]1O[C@H](CO)[C@@H](O)[C@H](O)[C@H]1O)[C@H](O)[C@@H](O)CO [maltitol]
Change in melting temperature (ITm) [1]: 0.9 K | Concentration by which a decrease in SO fluorescence was seen ([2]; 2 µM MBP, 0.6 M GdnHCl): ~ 10 µM | Kd [3]: 50 µM

SMILES: OC[C@H]1O[C@H](O[C@H]2[C@H](O)[C@@H](O)[C@@H](O[C@H]3[C@H](O)[C@@H](O)[C@@H](O[C@H]4[C@H](O)[C@@H](O)C(O)O[C@@H]4CO)O[C@@H]3CO)O[C@@H]2CO)[C@H](O)[C@@H](O)[C@@H]1O (stereo partly drawn) [maltotetraose]
Change in melting temperature (ITm) [1]: 10 K

— article PMC3944078 (ACS chemical biology, 2013)
